Reference: ChEMBL document CHEMBL1134556, “(-)3-[4-[2-(Phenoxazin-10-yl)ethoxy]phenyl]-2-ethoxypropanoic acid [(-)DRF 2725]: a dual PPAR agonist with potent antihyperglycemic and lipid modulating activity” (J Med Chem, 2001)

Assays:
Assay type in all cases: ADME, organism-based
[1] = Pharmacokinetic parameter in Male Wistar rats at 10 mg/kg oral administration.; design: dose 10 mg/kg, route oral; conditions: rat, in vivo
How it was run: (§1)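 Male Wistar rats; oral arm fasted 14 h, dosed as suspension in 0.25% CMC; IV arm given via tail vein in DMSO 6.6%/Cremophor ELP 6.6%/ethanol 3.3%/saline 83.3%. Retro-orbital blood drawn at 0.05, 0.5, 1, 2, 4, 6, 8, 10 and 21 h. Parameters include AUC0-∞, Cmax, Tmax, Kel, T1/2, Vd, Cl, f. Mean ± SD, n = 4.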

Rattus norvegicus = test: (§2) Pharmacokinetic parameter in Male Wistar rats at 3 mg/kg intravenous administration.; design: dose 3 mg/kg, route intravenous; conditions: in vivo; how it was run: as §1
[2] = as §2; design: dose 3 mg/kg, route intravenous; conditions: rat, in vivo; how it was run: as §1

AUC [1]: 71400 ng·h/mL | Cmax [1]: 17200 ng/mL | Tmax [1]: 1.5 h | bioavailability [1]: 77% | half-life [1]: 2.81 h | k el [1]: 6.94e-05 s⁻¹ | Vd (Rattus norvegicus): 36.92 mL | AUC [2]: 27800 ng·h/mL | Cmax [2]: 18300 ng/mL | clearance [2]: 0.355 mL/min | half-life [2]: 4.69 h | k el [2]: 4.17e-05 s⁻¹
Compound: CCO[C@@H](Cc1ccc(OCCN2c3ccccc3Oc3ccccc32)cc1)C(=O)O [RAGAGLITAZAR]
